Data from ChEMBL document CHEMBL5108057, “Development of MAO-A and 5-HT2AR Dual Inhibitors with Improved Antidepressant Activity” (J Med Chem, 2022).
Calls of active or inactive are those of the source. The rule behind the calls is not given here.

What was measured:
PC-12 = experiment: Neurocytoprotective activity against CORT-induced damage in rat PC-12 cells at 0.5 uM measured after 24 hrs by MTT assay; assay type: functional, cell-based
In short: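 PC12 cells seeded at 5 × 10^4 cells/mL for 24 h. Medium was then replaced with compound (0.5–4.0 μM) plus 500 μM CORT (DMSO <1%) for 24 h. Viability was measured by MTT relative to the CORT model group.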

[1] = biological target: T1, Amine oxidase [flavin-containing] A (Homo sapiens, UniProt P21397); experiment: Inhibition of MAO-A (unknown origin) using p-tyramine as substrate preincubated for 15 mins followed by substrate addition and measured after 15 mins by Amplex red fluorescence based microplate reader assay
T1 sequence (P21397 whole entry): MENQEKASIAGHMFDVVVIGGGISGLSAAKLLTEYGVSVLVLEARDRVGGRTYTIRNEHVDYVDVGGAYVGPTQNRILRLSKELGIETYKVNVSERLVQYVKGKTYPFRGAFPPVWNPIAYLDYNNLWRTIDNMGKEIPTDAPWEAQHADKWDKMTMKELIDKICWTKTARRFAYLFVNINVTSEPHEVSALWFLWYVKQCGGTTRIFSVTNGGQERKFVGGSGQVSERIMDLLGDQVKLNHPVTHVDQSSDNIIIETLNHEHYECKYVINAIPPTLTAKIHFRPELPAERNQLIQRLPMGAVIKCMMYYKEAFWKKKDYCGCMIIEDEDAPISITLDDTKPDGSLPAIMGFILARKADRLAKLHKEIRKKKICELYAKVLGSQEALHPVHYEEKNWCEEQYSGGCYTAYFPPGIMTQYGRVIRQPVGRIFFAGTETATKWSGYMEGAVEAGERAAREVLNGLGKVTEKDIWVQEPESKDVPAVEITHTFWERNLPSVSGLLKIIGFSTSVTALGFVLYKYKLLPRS

Homo sapiens = organism: Homo sapiens; experiment: Selectivity index, ratio of IC50 for inhibition of MAO-B (unknown origin) to IC50 for inhibition of MAO-A (unknown origin)
In short: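 Amplex Red coupled assay. Test sample was preincubated with MAO-A or MAO-B at 37 °C for 15 min. p-Tyramine substrate working solution was added, with HRP converting the H2O2 formed to resorufin, for a further 15 min at 37 °C. Fluorescence read at Ex 545/Em 590 nm. […] SI = MAO-B IC50 / MAO-A IC50.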

[2] = Cytotoxicity against rat PC-12 cells assessed as reduction in cell growth measured after 48 hrs by MTT assay; assay type: toxicity, cell-based
In short: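 MTT assay: PC12, SH-SY5Y or L02 cells at 5.0 × 10^3 per well were grown for 24 h, treated with compound dilutions from 10 mM DMSO stocks, and cultured 48 h. MTT was then added for 4 h at 37 °C, formazan dissolved in DMSO, and absorbance read at 570 nm. Viability is relative to blank control; IC50 from three repeats. Media contained 10% FBS.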

Danio rerio [3] = organism: Danio rerio; experiment: Antidepressant activity in reserpine-induced zebrafish AB depression model assessed as improved locomotion at 0.1 to 1 uM pretreated for 40 mins with reserpine followed by compound addition and measured for 7 days by novel tank test; assay type: functional, organism-based; settings: dose 0.1-1 µM, time 7.0 day
In short: (§1)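 Zebrafish were exposed to 10 mg/L reserpine for 40 min. Compound (0.1, 0.5, 1 μM) or fluoxetine (1 μM) was given 24 h later for 7 days. Fish kept at 28.5 °C on a 14 h light/10 h dark cycle. Open-field and novel tank tests were video-tracked for distance, velocity, immobility and time in the top. Mean ± SD, n = 6.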

Danio rerio [4] = organism: Danio rerio; experiment: Antidepressant activity in reserpine-induced zebrafish AB depression model assessed as increase in exploratory ability at 0.1 to 1 uM pretreated for 40 mins with reserpine followed by compound addition and measured for 7 days by novel tank test; assay type: functional, organism-based; settings: dose 0.1-1 µM, time 7.0 day; in short: as §1
Mus musculus [5] = experiment: Antidepressant activity in reserpine-induced ICR mouse model assessed as reduction in weight loss at 10 to 20 mg/kg pretreated with reserpine for 3 days followed by compound addition on 4 to 10 days; assay type: functional, organism-based; settings: dose 10-20 mg/kg, time 6.0 day
In short: (§2)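 Body weight was recorded daily. OFT: 5 min session scoring distance, speed, rearing and dejection. FST and TST: 6 min, with immobility scored over the last 4 min. Mean ± SD, n = 6; one-way ANOVA and t-test.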

Mus musculus [6] = experiment: Antidepressant activity in reserpine-induced ICR mouse model assessed as increase in total distance traveled at 10 to 20 mg/kg pretreated with reserpine for 3 days followed by compound addition for 1 week by open field test; assay type: functional, organism-based; settings: dose 10-20 mg/kg, time 1.0 weeks; in short: as §2
Mus musculus [7] = experiment: Antidepressant activity in reserpine-induced ICR mouse model assessed as increase in mobility at 10 to 20 mg/kg pretreated with reserpine for 3 days followed by compound addition for 1 week by open field test; assay type: functional, organism-based; settings: dose 10-20 mg/kg, time 1.0 weeks; in short: as §2
Hippocampus = experiment: Antidepressant activity in mouse hippocampal tissue assessed as reduction in neuronal cell damage at 10 to 20 mg/kg by H and E staining based assay; assay type: functional, organism-based; settings: dose 10-20 mg/kg
In short: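 Mice given compound at 10 or 20 mg/kg, with fluoxetine 20 mg/kg as comparator. Paraffin tissue sections of 4 μm were cut. Staining: hematoxylin 5 min, 75% HCl-ethanol differentiation 30 s, eosin 2 min. Organs (liver, kidney, lung, heart, spleen) examined at ×400; hippocampus (CA1, CA3, DG) at ×200.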

Mus musculus [8] = experiment: Antidepressant activity in reserpine-induced mouse assessed as downregulation of 5-HT2AR expression at 10 to 20 mg/kg pretreated with reserpine for 3 days followed by compound addition on day 4 to 10 by Western blot analysis; assay type: functional, organism-based; settings: dose 10-20 mg/kg, time 6.0 day
In short: (§3)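 Whole-brain protein was quantified by BCA and diluted to 3 mg/mL, then run on 4−20% SDS-PAGE and blotted. Primary antibody at 4 °C overnight, secondary 1 h at room temperature. 5-HT1AR and 5-HT2AR levels are relative; mean ± SD, n = 3.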

Mus musculus [9] = experiment: Antidepressant activity in reserpine-induced mouse assessed as increase in 5-HT1AR expression at 10 to 20 mg/kg pretreated with reserpine for 3 days followed by compound addition on day 4 to 10 by Western blot analysis; assay type: functional, organism-based; settings: dose 10-20 mg/kg, time 6.0 day; in short: as §3
Mus musculus [10] = experiment: Antidepressant activity in reserpine-induced mouse hippocampal tissue model assessed as increase in 5-HT level at 10 to 20 mg/kg pretreated with reserpine for 3 days followed by compound addition on day 4 to 10 by HPLC analysis; assay type: functional; settings: dose 10-20 mg/kg; time 6 day
[11] = AUC(0 to 24 hrs) in Sprague-Dawley rat at 10 mg/kg, IG measured upto 1440 mins by LC-MS/MS analysis; assay type: ADME, organism-based; design: time < 1440 min, dose 10 mg/kg, route ig; settings: in vivo, po
[12] = AUC(0 to infinity) in Sprague-Dawley rat at 2 mg/kg, iv measured upto 1440 mins by LC-MS/MS analysis; assay type: ADME, organism-based; design: dose 2 mg/kg, time < 1440 min, route iv; settings: in vivo
[13] = Cmax in Sprague-Dawley rat at 10 mg/kg, IG measured upto 1440 mins by LC-MS/MS analysis; assay type: ADME, organism-based; design: time < 1440 min, dose 10 mg/kg, route ig; settings: in vivo, po
[14] = Tmax in Sprague-Dawley rat at 2 mg/kg, iv measured upto 1440 mins by LC-MS/MS analysis; assay type: ADME, organism-based; settings: in vivo

In the case of `O=C1c2ccccc2-c2nccc3cc(OCCCCCN4CCN(c5ccccc5F)CC4)cc1c23`, the Activity (PC-12) is reported as “Active”, the IC50 [1] is reported as 4 nM and the Ratio IC50 (Homo sapiens) is reported as 262. For the same molecule, the IC50 at 48 h [2] was > 10 µM, the Activity (Danio rerio [3]) was “Active” and the Activity (Danio rerio [4]) was “Active”. The Activity (Mus musculus [5]) was “Active”, the Activity (Mus musculus [6]) was “Active” and the Activity (Mus musculus [7]) was “Active”. For the same molecule, the Activity (Hippocampus) was “Active”, the Activity (Mus musculus [8]) was “Active” and the Activity (Mus musculus [9]) was “Active”. It also gave an Activity (Mus musculus [10]) of 579.92 ng/mL, an AUC(0-t) at 24 h [11] of 491 ng·h/mL and an AUC(0-inf) [12] of 2320 ng·h/mL. For the same molecule, the Cmax [13] was 99.7 ng/mL and the Tmax [14] was 4.8 min.
